# Where “and” joins values, the source holds several entries; their conditions need not be identical. Identical values can stand only once. Entries after “also recorded” stand apart in the source; their conditions may differ.
# What was measured:
# [1] = test system: patients with relapsed or refractory light-chain amyloidosis; settings: weekly oral ixazomib; cited from earlier work
# [2] = Plasma pharmacokinetics of ixazomib after IV bolus; type: in vivo, human; settings: for DN AUC0–168 h: dose normalized; for DN AUC0–168 h / C0 / half-life / AUC0–168 h: plasma
# [3] = test system: relapsed/refractory lymphoma; assay: Disease response by International Working Group criteria for lymphoma; type: in vivo, human; settings: for Duration of response: follicular lymphoma patient
# Method in brief: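 CT and PET were done at screening, with repeat PET at end of cycles 2 and 4 if positive. Response was assessed at end of cycle 2, every 2 cycles to cycle 12, then every 4 cycles. Evaluable patients had measurable baseline disease and ⩾1 post-baseline assessment.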
# [4] = test system: patients with relapsed or refractory MM; settings: twice-weekly oral ixazomib; cited from earlier work
# [5] = day 15, IV 1.4 mg/m^2, n=4, geometric mean (%CV)
# [6] = day 15, IV 3.11 mg/m^2, n=2, individual values
# [7] = day 1, IV 1.4 mg/m^2, n=4, geometric mean (%CV)
# [8] = day 1, IV 1.76 mg/m^2, n=6, geometric mean (%CV)
# [9] = day 1, IV 2.34 mg/m^2, n=7, geometric mean (%CV)
# [10] = day 1, IV 3.11 mg/m^2, n=5, geometric mean (%CV)
# [11] = day 15, IV 0.5 mg/m^2, n=1, individual value
# [12] = day 15, IV 1 mg/m^2, n=1, individual value
# [13] = day 15, IV 2.34 mg/m^2, n=7, geometric mean (%CV)
compound,measurement,setting,value
CC(C)C[C@H](NC(=O)CNC(=O)c1cc(Cl)ccc1Cl)B(O)O [ixazomib],Rate of all-cause rash/maculopapular rash,[1],18%
same,Dose proportionality of plasma exposure,[2]; 0.5–3.11 mg/m^2,increased dose proportionally; also recorded: dose-proportionality of ixazomib exposure
same,Accumulation of ixazomib between day 1 and day 15 doses,"[2]; AUC0–168 h, Figure 1d",approximately twofold
same,Accumulation ratio,[2]; [5],2.17 (7)
same,Accumulation ratio,"[2]; day 15, IV 2.34 mg/m^2, n=6, geometric mean (%CV)",2.27 (15)
same,Accumulation ratio,[2]; [6],2.02 and 2.21
same,DN AUC0–168 h,[2]; [7],221 (41) hr/ng/ml/mg
same,DN AUC0–168 h,[2]; [8],259 (49) hr/ng/ml/mg
same,DN AUC0–168 h,[2]; [9],257 (50) hr/ng/ml/mg
same,DN AUC0–168 h,[2]; [10],278 (46) hr/ng/ml/mg
same,DN AUC0–168 h,[2]; [11],151 h/ng/mL/mg
same,DN AUC0–168 h,[2]; [12],385 h/ng/mL/mg
same,DN AUC0–168 h,[2]; [5],481 (34) hr/ng/ml/mg
same,DN AUC0–168 h,[2]; [13],500 (55) hr/ng/ml/mg
same,C0,"[2]; human, iv, 0.25 mg/m2, C0, plasma, day 1, IV 0.25 mg/m^2, n=1, individual value",59.4 ng/mL
same,C0,"[2]; human, iv, 1 mg/m2, C0, plasma, day 15, IV 1 mg/m^2, n=1, individual value",383 ng/mL
same,C0,"[2]; human, iv, 1.4 mg/m2, C0, plasma, day 1, IV 1.4 mg/m^2, n=4, geometric mean (%CV)",714 ng/mL
same,C0,"[2]; human, iv, 1.4 mg/m2, C0, plasma, day 15, IV 1.4 mg/m^2, n=4, geometric mean (%CV)",497 ng/mL
same,half-life,"[2]; human, iv, 1.4 mg/m2, t½, terminal disposition phase half-life, day 15, IV 1.4 mg/m^2, n=4, geometric mean (%CV)",209 h
same,C0,"[2]; human, iv, 1.76 mg/m2, C0, plasma, day 1, IV 1.76 mg/m^2, n=7, geometric mean (%CV)",542 ng/mL
same,C0,"[2]; human, iv, 1.76 mg/m2, C0, plasma, day 15, IV 1.76 mg/m^2, n=3, geometric mean (%CV)",499 ng/mL
same,half-life,"[2]; human, iv, 1.76 mg/m2, t½, terminal disposition phase half-life, day 15, IV 1.76 mg/m^2, n=3, geometric mean (%CV)",146 h
same,C0,"[2]; human, iv, 2.34 mg/m2, C0, plasma, day 15, IV 2.34 mg/m^2, n=7, geometric mean (%CV)",803 ng/mL
same,half-life,"[2]; human, iv, 2.34 mg/m2, t½, terminal disposition phase half-life, day 15, IV 2.34 mg/m^2, n=7, geometric mean (%CV)",108 h
same,C0,"[2]; human, iv, 3.11 mg/m2, C0, plasma, day 1, IV 3.11 mg/m^2, n=5, geometric mean (%CV)",961 ng/mL
same,C0,"[2]; human, iv, 3.11 mg/m2, C0, plasma, day 15, IV 3.11 mg/m^2, n=2, individual values",1110 ng/mL
same,half-life,"[2]; human, iv, 3.11 mg/m2, t½, terminal disposition phase half-life, day 15, IV 3.11 mg/m^2, n=2, individual values",97.9 h
same,half-life,"[2]; human, iv, Terminal half-life, after multiple dosing, weekly IV",96 to 288 h
same,Rapid initial disposition phase over by,[2]; multi-phasic disposition after IV administration,≤ 4 h
same,AUC0–168 h,[2]; [7],637 (30) hr/ng/ml
same,AUC0–168 h,[2]; [8],821 (48) hr/ng/ml
same,AUC0–168 h,[2]; [9],1060 (37) hr/ng/ml
same,AUC0–168 h,[2]; [10],1680 (39) hr/ng/ml
same,AUC0–168 h,[2]; [11],175 h/ng/mL
same,AUC0–168 h,[2]; [12],732 h/ng/mL
same,AUC0–168 h,[2]; [5],1390 (24) hr/ng/ ml
same,AUC0–168 h,[2]; [13],2110 (41) hr/ng/ ml
same,AUC0–168 h,[2]; [6],2090 h/ng/mL and 3080 h/ng/mL
same,C0,[2]; [6],1280 ng/mL
same,Patients achieving responses (CR or PR),[3]; 26 evaluable patients,five
same,Duration of response,[3]; 1.4 mg/m^2,24.1 months
same,Duration of response,[3]; 2.34 mg/m^2,2 months
same,Responders among follicular lymphoma patients,[3]; one complete and three partial responses,4/11 and 4 of 11
same,Responders among peripheral T-cell lymphoma patients,[3]; partial response,1/4
same,Median duration of stable disease,"[3]; six patients, range 1.7–5.4",3.6 months
same,Rate of drug-related rash,[4],28%
same,Rate of drug-related skin and subcutaneous tissue disorders,[4],40%
